# Experimental data as given in ChEMBL document CHEMBL3351225, “Design, synthesis, and structure-activity and structure-pharmacokinetic relationship studies of novel [6,6,5] tricyclic fused oxazolidinones leading to the discovery of a potent, selective, and orally bioavailable FXa inhibitor” (J Med Chem, 2014).
# Tests used:
# [1] = molecular target: Coagulation factor X (Homo sapiens, UniProt P00742); test: Inhibition of human factor 10a using N-Z-D-Arg-Gly-Arg-pNA, S-2765 chromogenic substrate
# Sequence of Coagulation factor X (P00742 41-179 limits assumed): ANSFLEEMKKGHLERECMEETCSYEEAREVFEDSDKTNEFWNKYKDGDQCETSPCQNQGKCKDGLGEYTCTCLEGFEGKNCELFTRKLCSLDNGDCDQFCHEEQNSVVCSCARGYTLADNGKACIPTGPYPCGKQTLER
# Sequence of Coagulation factor X (P00742 235-488 limits assumed): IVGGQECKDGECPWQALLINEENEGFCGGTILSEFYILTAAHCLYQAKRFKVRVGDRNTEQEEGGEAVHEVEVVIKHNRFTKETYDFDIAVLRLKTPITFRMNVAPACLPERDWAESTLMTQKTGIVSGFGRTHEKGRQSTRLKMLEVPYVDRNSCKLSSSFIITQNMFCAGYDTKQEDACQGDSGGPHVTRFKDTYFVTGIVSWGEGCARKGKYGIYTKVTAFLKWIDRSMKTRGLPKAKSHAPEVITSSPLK
# [2] = system: Plasma; test: Anticoagulant activity in citrated rabbit plasma assessed as drug concentration required to double plasma clotting time preincubated for 10 mins at 37 degC by coagulometry; assay type: functional, Oryctolagus cuniculus
# How it was run: (§1)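 Test compound or DMSO added to citrated rabbit plasma (3.8% sodium citrate, 10:90 v/v) and preincubated 10 min at 37 °C. PT and aPTT clotting times measured on a coagulometer with commercial kits. Activity expressed as the concentration needed to double plasma clotting time (CT2, μM).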
# [3] = system: Plasma; test: Anticoagulant activity in citrated rabbit plasma assessed as activated partial thromboplastin time preincubated for 10 mins at 37 degC by coagulometry; assay type: functional, Oryctolagus cuniculus; how it was run: as §1
# [4] = Cmax in Sprague-Dawley rat at 10 mg/kg, po; assay type: ADME, organism-based; parameters: dose 10 mg/kg, route oral; details: in vivo
# How it was run: (§2)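 Male Sprague-Dawley rats, 200−220 g, four per group. Vehicle was 5% DMSO + 5% Tween-80 in 90% saline. The reference drug was given in 10% DMSO + 10% Tween-80 + 80% PEG400 (40% solution in saline). Serial retrobulbar vein samples were quantified by LC-MS. Parameters came from noncompartmental analysis of mean plasma concentrations.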
# [5] = Tmax in Sprague-Dawley rat at 10 mg/kg, po; assay type: ADME, organism-based; parameters: dose 10 mg/kg, route oral; details: in vivo; how it was run: as §2
# [6] = Elimination half life in Sprague-Dawley rat at 10 mg/kg, po; assay type: ADME, organism-based; parameters: dose 10 mg/kg, route oral; details: in vivo, read-out: beta t1/2 (converted); how it was run: as §2
# [7] = Elimination half life in Sprague-Dawley rat at 3 mg/kg, iv; assay type: ADME, organism-based; parameters: dose 3 mg/kg, route intravenous; details: in vivo, read-out: beta t1/2 (converted); how it was run: as §2
# [8] = AUC (0 to infinity) in Sprague-Dawley rat at 10 mg/kg, po; assay type: ADME, organism-based; parameters: time infinity, dose 10 mg/kg, route oral; details: plasma; how it was run: as §2
# [9] = AUC (0 to infinity) in Sprague-Dawley rat at 3 mg/kg, iv; assay type: ADME, organism-based; parameters: time infinity, dose 3 mg/kg, route intravenous; details: plasma; how it was run: as §2
# [10] = Plasma clearance in Sprague-Dawley rat at 3 mg/kg, iv; assay type: ADME, organism-based; parameters: dose 3 mg/kg, route intravenous; how it was run: as §2
# [11] = Volume of distribution at steady state in Sprague-Dawley rat at 3 mg/kg, iv; assay type: ADME, organism-based; parameters: dose 3 mg/kg, route intravenous; details: in vivo, read-out: Vdss; how it was run: as §2
# [12] = Oral bioavailability in Sprague-Dawley rat at 10 mg/kg; assay type: ADME, organism-based; details: in vivo; how it was run: as §2
smiles,measurement,setting,value
O=C(NC[C@@H]1OC(=O)N2c3ccc(N4CCOCC4=O)cc3OC[C@H]12)c1ccc(Cl)s1,IC50,[1],57.8 nM
CC(=O)N(C)c1ccc2c(c1)OC[C@H]1[C@H](CNC(=O)c3ccc(Cl)s3)OC(=O)N21,IC50,[1],87.2 nM
O=C(NC[C@@H]1OC(=O)N2c3ccc(N4CCOC4=O)cc3OC[C@@H]12)c1ccc(Cl)s1,IC50,[1],730 nM
O=C(NC[C@@H]1OC(=O)N2c3ccc(N4CCC5(CC4=O)OCCO5)cc3OC[C@@H]12)c1ccc(Cl)s1,IC50,[1],2510 nM
CO[C@@H]1CCN(c2ccc3c(c2)OC[C@H]2[C@H](CNC(=O)c4ccc(Cl)s4)OC(=O)N32)C(=O)C1,IC50,[1],590 nM
CO[C@H]1CCN(c2ccc3c(c2)OC[C@H]2[C@H](CNC(=O)c4ccc(Cl)s4)OC(=O)N32)C(=O)C1,IC50,[1],1860 nM
O=C(NC[C@@H]1OC(=O)N2c3ccc(N4CC[C@@H](O)CC4=O)cc3OC[C@@H]12)c1ccc(Cl)s1,IC50,[1],130 nM
O=C(NC[C@@H]1OC(=O)N2c3ccc(N4CC[C@H](F)CC4=O)cc3OC[C@@H]12)c1ccc(Cl)s1,IC50,[1],46.6 nM
O=C(NC[C@@H]1OC(=O)N2c3ccc(N4CC[C@H](O)CC4=O)cc3OC[C@@H]12)c1ccc(Cl)s1,IC50,[1],1220 nM
O=C(NC[C@@H]1OC(=O)N2c3ccc(N4CC[C@@H](F)CC4=O)cc3OC[C@@H]12)c1ccc(Cl)s1,IC50,[1],40.6 nM
O=C(NC[C@@H]1OC(=O)N2c3ccc(N4CCNCC4=O)cc3OC[C@@H]12)c1ccc(Cl)s1,IC50,[1],190 nM
CN1CCN(c2ccc3c(c2)OC[C@H]2[C@H](CNC(=O)c4ccc(Cl)s4)OC(=O)N32)C(=O)C1,IC50,[1],2210 nM
CCN1CCN(c2ccc3c(c2)OC[C@H]2[C@H](CNC(=O)c4ccc(Cl)s4)OC(=O)N32)C(=O)C1,IC50,[1],15800 nM
O=C(NC[C@@H]1OC(=O)N2c3ccc(N4CCN(Cc5ccccc5)CC4=O)cc3OC[C@@H]12)c1ccc(Cl)s1,IC50,[1],11400 nM
CC(=O)N1CCN(c2ccc3c(c2)OC[C@H]2[C@H](CNC(=O)c4ccc(Cl)s4)OC(=O)N32)C(=O)C1,IC50,[1],74.8 nM
CS(=O)(=O)N1CCN(c2ccc3c(c2)OC[C@H]2[C@H](CNC(=O)c4ccc(Cl)s4)OC(=O)N32)C(=O)C1,IC50,[1],4180 nM
O=C(NC[C@@H]1OC(=O)N2c3ccc(N4CCN(S(=O)(=O)c5ccccc5)CC4=O)cc3OC[C@@H]12)c1ccc(Cl)s1,IC50,[1],5530 nM
NS(=O)(=O)c1ccccc1-c1ccc2c(c1)OC[C@H]1[C@H](CNC(=O)c3ccc(Cl)s3)OC(=O)N21,IC50,[1],60.6 nM
same,Activity,[2],4.58 µM
same,2aPTT,[3],4.86 µM
same,Cmax,[4],3630 ng/mL
same,Tmax,[5],1 h
same,half-life,[6],1.65 h
same,half-life,[7],1.38 h
same,AUC(0-inf),[8],12300 ng·h/mL
same,AUC(0-inf),[9],12200 ng·h/mL
same,clearance,[10],4.22 mL/min/kg
same,Vd,[11],0.35 L/kg
same,bioavailability,[12],29%
O=C(NC[C@@H]1OC(=O)N2c3ccc(N4CCOCC4=O)cc3OC[C@@H]12)c1ccc(Cl)cc1,IC50,[1],160 nM
same,Activity,[2],1.06 µM
same,2aPTT,[3],0.93 µM
O=C(NC[C@@H]1OC(=O)N2c3ccc(N4CCOCC4=O)cc3OC[C@@H]12)c1ccc(Cl)cn1,IC50,[1],710 nM
COc1ccc(C(=O)NC[C@@H]2OC(=O)N3c4ccc(N5CCOCC5=O)cc4OC[C@@H]23)cc1,IC50,[1],4780 nM
O=C(NC[C@@H]1OC(=O)N2c3ccc(N4CCOCC4=O)cc3OC[C@@H]12)c1cc(Cl)c(Cl)s1,IC50,[1],8080 nM
O=C(NC[C@@H]1OC(=O)N2c3ccc(N4CCOCC4=O)cc3OC[C@@H]12)c1cnc(Cl)s1,IC50,[1],7060 nM
O=C(NC[C@@H]1OC(=O)N2c3ccc(N4CCOCC4=O)cc3OC[C@@H]12)c1cc2cccc(Cl)c2s1,IC50,[1],> 100000 nM
